Results published in ChEMBL document CHEMBL1649139, “A novel gene, erm(41), confers inducible macrolide resistance to clinical isolates of Mycobacterium abscessus but is absent from Mycobacterium chelonae” (2009).

What was measured:
Type in all cases: functional
[1] = system: Mycobacteroides abscessus; assay: Antimicrobial activity against Mycobacterium abscessus isolate MC719 at day 3 preincubated with 0.1 ug/ml for 3 days by broth microdilution method
Method in brief: (§1)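 Clarithromycin MIC by broth microdilution following CLSI guidelines. Before testing, organisms were preincubated for 3 days in medium alone or in clarithromycin or erythromycin (0.01–1 μg/ml), long enough for at least two generations judged by turbidity increase. MICs were read on day 3 and again on extended incubation out to day 14.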

[2] = system: Mycobacteroides abscessus; assay: Antimicrobial activity against Mycobacterium abscessus isolate MAB30 at day 3 preincubated with 0.1 ug/ml for 3 days by broth microdilution method
Method in brief: (§2)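 Clarithromycin MIC by CLSI-conforming broth microdilution. Before testing, cultures were preincubated for 3 days, either in medium alone or in clarithromycin or erythromycin (tested range 0.01–1 μg/ml). Preincubation ran for at least two generations, judged by turbidity increase. Plates were read on day 3 and on extended incubation at days 5 to 14.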

[3] = system: Mycobacteroides abscessus; assay: Antimicrobial activity against Mycobacterium abscessus isolate MC720 at day 5 by broth microdilution method; details: isolate MC720, 120 h; method in brief: as §1
[4] = system: Mycobacteroides abscessus; assay: Antimicrobial activity against Mycobacterium abscessus isolate MC958 at day 9 preincubated with 0.1 ug/ml for 3 days by broth microdilution method
[5] = system: Mycobacteroides abscessus; assay: Antimicrobial activity against Mycobacterium abscessus isolate MC879 at day 3 by broth microdilution method; details: isolate MC879, 72 h
Method in brief: (§3)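 Clarithromycin MIC by broth microdilution following CLSI guidelines. Organisms were preincubated […], for 3 days before the assay. This allowed at least two generations, judged by the rise in turbidity. The MIC was read at the stated day, with incubation extended from day 3 to as long as 14 days.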

[6] = system: Mycobacteroides abscessus; assay: Antimicrobial activity against Mycobacterium abscessus isolate MC719 at day 3 preincubated with 0.1 ug/ml erythromycin for 3 days by broth microdilution method; method in brief: as §1
[7] = system: Mycobacteroides abscessus; assay: Antimicrobial activity against Mycobacterium abscessus isolate MC879-2 at day 14 preincubated with 0.1 ug/ml for 3 days by broth microdilution method
[8] = system: Mycobacteroides abscessus; assay: Antimicrobial activity against Mycobacterium abscessus isolate MC1448 at day 9 by broth microdilution method; details: isolate MC1448, 216 h; method in brief: as §1
[9] = system: Mycolicibacterium smegmatis; assay: Antimicrobial activity against Mycobacterium smegmatis transformed with erm allele Mycobacterium abscessus isolate MAB30 preincubated with 2 ug/ml erythromycin for 20 to 24 hrs by broth microdilution method
[10] = system: Mycobacteroides abscessus; assay: Antimicrobial activity against Mycobacterium abscessus isolate MC723 at day 7 preincubated with 0.1 ug/ml erythromycin for 3 days by broth microdilution method; method in brief: as §1
[11] = system: Mycobacteroides abscessus; assay: Antimicrobial activity against Mycobacterium abscessus isolate MC723 at day 14 by broth microdilution method; details: isolate MC723, 336 h; method in brief: as §1
[12] = system: Mycobacteroides abscessus; assay: Antimicrobial activity against Mycobacterium abscessus isolate MC719 at day 9 preincubated with 0.1 ug/ml erythromycin for 3 days by broth microdilution method; method in brief: as §1
[13] = system: Mycobacteroides abscessus; assay: Antimicrobial activity against Mycobacterium abscessus isolate MC879 at day 3 preincubated with 0.1 ug/ml for 3 days by broth microdilution method
Method in brief: (§4)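 To test inducible resistance, cultures were preincubated for 3 days in clarithromycin or erythromycin, within 0.01–1 μg/ml. The period was set so cultures passed at least two generations, judged by turbidity increase. Clarithromycin MIC was then determined by CLSI-conforming broth microdilution and read on the stated day, from day 3 up to 14.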

[14] = system: Mycobacteroides abscessus; assay: Antimicrobial activity against Mycobacterium abscessus isolate MC958 at day 3 preincubated with 0.1 ug/ml erythromycin for 3 days by broth microdilution method; method in brief: as §4
[15] = system: Mycobacteroides abscessus; assay: Antimicrobial activity against Mycobacterium abscessus isolate MC1028 at day 5 preincubated with 0.1 ug/ml for 3 days by broth microdilution method; method in brief: as §2
[16] = system: Mycobacteroides abscessus; assay: Antimicrobial activity against Mycobacterium abscessus isolate MC1028 at day 3 preincubated with 0.1 ug/ml for 3 days by broth microdilution method; method in brief: as §2
[17] = system: Mycobacteroides abscessus; assay: Antimicrobial activity against Mycobacterium abscessus isolate MC1028 at day 9 by broth microdilution method; details: isolate MC1028, 216 h; method in brief: as §2
[18] = system: Mycobacteroides abscessus; assay: Antimicrobial activity against Mycobacterium abscessus isolate MC879 at day 5 preincubated with 0.1 ug/ml for 3 days by broth microdilution method; method in brief: as §4
[19] = system: Mycobacteroides abscessus; assay: Antimicrobial activity against Mycobacterium abscessus isolate MAB30 at day 7 preincubated with 0.1 ug/ml erythromycin for 3 days by broth microdilution method; method in brief: as §2
[20] = system: Mycobacteroides abscessus; assay: Antimicrobial activity against Mycobacterium abscessus isolate MC1448 at day 5 preincubated with 0.1 ug/ml for 3 days by broth microdilution method; method in brief: as §1
[21] = system: Mycobacteroides abscessus; assay: Antimicrobial activity against Mycobacterium abscessus isolate MC879 at day 9 preincubated with 0.1 ug/ml for 3 days by broth microdilution method; method in brief: as §4
[22] = system: Mycobacteroides abscessus; assay: Antimicrobial activity against Mycobacterium abscessus isolate MC1448 at day 14 by broth microdilution method; details: isolate MC1448, 336 h; method in brief: as §2
[23] = system: Mycobacteroides abscessus; assay: Antimicrobial activity against Mycobacterium abscessus isolate MC958 at day 14 by broth microdilution method; details: isolate MC958, 336 h; method in brief: as §3
[24] = system: Mycobacteroides abscessus; assay: Antimicrobial activity against Mycobacterium abscessus isolate MC720 at day 14 preincubated with 0.1 ug/ml for 3 days by broth microdilution method; method in brief: as §1
[25] = system: Mycobacteroides abscessus; assay: Antimicrobial activity against Mycobacterium abscessus isolate MC1448 at day 7 by broth microdilution method; details: isolate MC1448, 168 h; method in brief: as §1
[26] = system: Mycobacteroides abscessus; assay: Antimicrobial activity against Mycobacterium abscessus isolate MC719 at day 9 by broth microdilution method; details: isolate MC719, 216 h; method in brief: as §1
[27] = system: Mycobacteroides abscessus; assay: Antimicrobial activity against Mycobacterium abscessus isolate MAB30 at day 7 by broth microdilution method; details: isolate MAB30, 168 h; method in brief: as §2
[28] = system: Mycobacteroides abscessus; assay: Antimicrobial activity against Mycobacterium abscessus isolate MC723 at day 3 preincubated with 0.1 ug/ml erythromycin for 3 days by broth microdilution method; method in brief: as §1
[29] = system: Mycobacteroides abscessus; assay: Antimicrobial activity against Mycobacterium abscessus isolate MC720 at day 3 by broth microdilution method; details: isolate MC720, 72 h; method in brief: as §1
[30] = system: Mycobacteroides abscessus; assay: Antimicrobial activity against Mycobacterium abscessus isolate MC1448 at day 9 preincubated with 0.1 ug/ml for 3 days by broth microdilution method; method in brief: as §1
[31] = system: Mycobacteroides abscessus; assay: Antimicrobial activity against Mycobacterium abscessus isolate MC720 at day 3 preincubated with 0.1 ug/ml erythromycin for 3 days by broth microdilution method; method in brief: as §1
[32] = system: Mycobacteroides abscessus; assay: Antimicrobial activity against Mycobacterium abscessus isolate MC723 at day 14 preincubated with 0.1 ug/ml for 3 days by broth microdilution method; method in brief: as §1
[33] = system: Mycobacteroides abscessus; assay: Antimicrobial activity against Mycobacterium abscessus isolate MC723 at day 7 by broth microdilution method; details: isolate MC723, 168 h
Method in brief: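 Clinical M. abscessus isolates were preincubated for 3 days, either in medium alone or in clarithromycin or erythromycin at 0.01 to 1 μg/ml, allowing at least two generations of growth judged by turbidity. The clarithromycin MIC was then determined by CLSI-conforming broth microdilution, with plates read on day 3 and on extended incubation (days 5 to 14).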

[34] = system: Mycobacteroides abscessus; assay: Antimicrobial activity against Mycobacterium abscessus isolate MC879-2 at day 5 preincubated with 0.1 ug/ml erythromycin for 3 days by broth microdilution method
[35] = system: Mycobacteroides abscessus; assay: Antimicrobial activity against Mycobacterium abscessus isolate MC719 at day 3 by broth microdilution method; details: isolate MC719, 72 h; method in brief: as §1
[36] = system: Mycobacteroides abscessus; assay: Antimicrobial activity against Mycobacterium abscessus isolate MC719 at day 7 preincubated with 0.1 ug/ml for 3 days by broth microdilution method; method in brief: as §1

Measured: MIC

CC[C@H]1OC(=O)[C@H](C)[C@@H](O[C@H]2C[C@@](C)(OC)[C@@H](O)[C@H](C)O2)[C@H](C)[C@@H](O[C@@H]2O[C@H](C)C[C@H](N(C)C)[C@H]2O)[C@](C)(OC)C[C@@H](C)C(=O)[C@H](C)[C@@H](O)[C@]1(C)O [CLARITHROMYCIN]
≤ 0.5 µg/mL: [1] | [2] | [5] | [6] | [9] | [13] | [14] | [15] | [16] | [17] | [19] | [27] | [28] | [29] | [31] | [35]
8 µg/mL: [33]
1 µg/mL: [3]
4 µg/mL: [18]
> 32 µg/mL: all other assays above
